Test results published in ChEMBL document CHEMBL4265978, “In search of constrained FTY720 and phytosphingosine analogs as dual acting anticancer agents targeting metabolic and epigenetic pathways” (Eur J Med Chem, 2018).
Calls of active or inactive are those of the source. The calls are words filed in the database; no cut-off is given here.

What was measured:
[1] = target: T1, Histone deacetylase (Mus musculus) (UniProt Q8VH37+Q9Z2V6+Q9Z2V5+O09106+Q8C2B3+P70288+O88895+Q91WA3+Q99N13+Q6NZM9+Q6P3E7); assay: Inhibition of HDAC in mouse FL5.12 cells assessed as increase in histone H3 acetylation at 10 uM after 6 hrs by Western blot analysis; format: cell-based
In short: (§1)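 Histones acid-extracted in 0.2 N HCl overnight at 4°C; protein measured by BCA. Samples run on 4-12% gels and transferred to nitrocellulose, blocked in 5% BSA. Probed overnight at 4°C for acetyl-H3K9, H3K18, H4K5, H4K8 and total H3/H4, then with IRDye secondaries; infrared imaging.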

[2] = target: T1, Histone deacetylase (Mus musculus); assay: Inhibition of HDAC in MEF assessed as increase in histone H3 acetylation at 10 to 20 uM after 6 hrs by Western blot analysis; format: cell-based; in short: as §1
[3] = target: T1, Histone deacetylase (Mus musculus); assay: Inhibition of HDAC in MEF assessed as increase in histone H3K9 acetylation at 5 uM after 6 hrs by Western blot analysis; format: cell-based; in short: as §1
[4] = target: T1, Histone deacetylase (Mus musculus); assay: Inhibition of HDAC in MEF assessed as increase in histone H3K18 acetylation at 5 uM after 6 hrs by Western blot analysis; format: cell-based; in short: as §1
[5] = target: T1, Histone deacetylase (Mus musculus); assay: Inhibition of HDAC in MEF assessed as increase in histone H3 acetylation at 5 uM after 6 hrs by Western blot analysis; format: cell-based; in short: as §1
[6] = target: T1, Histone deacetylase (Mus musculus); assay: Inhibition of HDAC in MEF assessed as increase in histone H4K5 acetylation at 5 uM after 6 hrs by Western blot analysis; format: cell-based; in short: as §1
[7] = target: T1, Histone deacetylase (Mus musculus); assay: Inhibition of HDAC in MEF assessed as increase in histone H4K8 acetylation at 5 uM after 6 hrs by Western blot analysis; format: cell-based; in short: as §1
[8] = target: T1, Histone deacetylase (Mus musculus); assay: Inhibition of HDAC in MEF assessed as increase in histone H4 acetylation at 5 uM after 6 hrs by Western blot analysis; format: cell-based; in short: as §1
[9] = target: T1, Histone deacetylase (Mus musculus); assay: Inhibition of HDAC in MEF assessed as increase in histone H3K9 acetylation at 6.1 uM after 24 hrs by Western blot analysis; format: cell-based; in short: as §1
[10] = target: T1, Histone deacetylase (Mus musculus); assay: Inhibition of HDAC in MEF assessed as increase in histone H3K18 acetylation at 6.1 uM after 24 hrs by Western blot analysis; format: cell-based; in short: as §1
[11] = target: T1, Histone deacetylase (Mus musculus); assay: Inhibition of HDAC in MEF assessed as increase in histone H3 acetylation at 6.1 uM after 24 hrs by Western blot analysis; format: cell-based; in short: as §1
[12] = target: T1, Histone deacetylase (Mus musculus); assay: Inhibition of HDAC in MEF assessed as increase in histone H4K5 acetylation at 10 uM after 6 hrs by Western blot analysis; format: cell-based; in short: as §1
[13] = target: T1, Histone deacetylase (Mus musculus); assay: Inhibition of HDAC in MEF assessed as increase in histone H4 acetylation at 10 uM after 6 hrs by Western blot analysis; format: cell-based; in short: as §1
[14] = target: Histone deacetylase (Homo sapiens) (UniProt Q13547+O15379+Q9UBN7+Q92769+Q9UQL6+Q8WUI4+Q9BY41+Q96DB2+P56524+Q9UKV0+Q969S8); assay: Inhibition of HDAC (unknown origin) at 5 uM; format: protein assay

CCCCCCCCc1ccc(CCC(N)(CO)COP(=O)(O)O)cc1 (centres undefined)
inhibition [1]: inactive
inhibition [2]: inactive
inhibition [3]: inactive
inhibition [4]: inactive
inhibition [5]: inactive
inhibition [6]: inactive
inhibition [7]: inactive
inhibition [8]: inactive
inhibition [9]: inactive
inhibition [10]: inactive
inhibition [11]: inactive
inhibition [12]: inactive
inhibition [13]: inactive
inhibition [14]: 60 to 75%
